Screening data deposited in PubChem by several laboratories.
Shown are actives, neighbours in structure and some others; about 1.2% of the full set was active somewhere.
Tb hexokinase: Trypanosoma brucei hexokinase 1 inhibitors, primary screen, biochemical, G6PDH-coupled NADH absorbance, MLSCN library; recombinant TbHK1, G6PDH-coupled NADH A340; inhibition, % at 10 µM; 220,000 tested, 0.11% active; AID 1430, 2008;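 active = inhibition of 50% or more in the single-dose primary screen; inactive = inhibition below 50%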
HSV replic up: enhancers of HSV replication in host cells, fold increase, host cell viability. HSV replication augmentation in cells. maximum fold increase. 220,000 tested, 0.005% active. AID 1956, 2009; in the data active = maximum fold increase above about 1.5; inconclusive = no clear call, values can overlap the other calls; tested in PC3 cells
Dynein cargo inh: inhibitors of GR-EGFP nuclear translocation, primary screen, dynein cargo transport inhibitor project, imaging, high-content, 3617.4 mouse cells. test concentration mostly 20 µM; stimulated with dexamethasone, 1 µM; stronger effect = lower value. z-score, hits read low. 220,000 tested, 0.47% active. AID 1381, 2008;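 active = plate z-score of nuclear minus cytoplasmic receptor signal below a set negative limit, without overly bright fluorescence or cell loss, cut at about -3.5 in these data, passing the limit was not always enough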;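 also: z-score of nuclear minus cytoplasmic ring GR-EGFP intensity difference per well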
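Buffer or medium: tet-free, stripped-serum medium; reagent: dexamethasone at 1.0 µM final, 30 min; incubation: 48 h induction, 1 h compound, 30 min dex at 37 °C; measured by: formaldehyde fixation, Hoechst nuclear stain, 10x automated fluorescence imaging; read-out: nuclear-to-cytoplasmic GR-EGFP distribution per well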
PERK inh: block of dimerizer-induced PERK translation repression, primary screen, PERK inhibitor project, CHO PERK-DD cells, SEAP luminescence, HTS | Eukaryotic translation initiation factor 2-alpha kinase 3 (Homo sapiens), Q9NZJ5 | CHO PERK-DD fusion, SEAP luminescence translation reporter | 220,000 tested, 0.17% active | inhibition, % at 5.6 µM;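 active = inhibition above the mean inhibition of all tested compounds plus 3 SD, set separately per screening campaign, cut at about 2.9% in these data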;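 also: PERK kinase domain activated by AP20187 dimerizer at 100 nM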
HKDC1 inhibitor: HKDC1 hexokinase inhibitors, primary screen, biochemical, fluorescence, uHTS; Q2TB90; recombinant HKDC1, G6PDH/diaphorase resazurin coupled fluorescence; inhibition, % at 20 µM; 340,000 tested, 0.16% active;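 active = inhibition above about 35% when tested at 20 µM, limit read from the data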
Target sequence (Q2TB90 whole entry, looked up): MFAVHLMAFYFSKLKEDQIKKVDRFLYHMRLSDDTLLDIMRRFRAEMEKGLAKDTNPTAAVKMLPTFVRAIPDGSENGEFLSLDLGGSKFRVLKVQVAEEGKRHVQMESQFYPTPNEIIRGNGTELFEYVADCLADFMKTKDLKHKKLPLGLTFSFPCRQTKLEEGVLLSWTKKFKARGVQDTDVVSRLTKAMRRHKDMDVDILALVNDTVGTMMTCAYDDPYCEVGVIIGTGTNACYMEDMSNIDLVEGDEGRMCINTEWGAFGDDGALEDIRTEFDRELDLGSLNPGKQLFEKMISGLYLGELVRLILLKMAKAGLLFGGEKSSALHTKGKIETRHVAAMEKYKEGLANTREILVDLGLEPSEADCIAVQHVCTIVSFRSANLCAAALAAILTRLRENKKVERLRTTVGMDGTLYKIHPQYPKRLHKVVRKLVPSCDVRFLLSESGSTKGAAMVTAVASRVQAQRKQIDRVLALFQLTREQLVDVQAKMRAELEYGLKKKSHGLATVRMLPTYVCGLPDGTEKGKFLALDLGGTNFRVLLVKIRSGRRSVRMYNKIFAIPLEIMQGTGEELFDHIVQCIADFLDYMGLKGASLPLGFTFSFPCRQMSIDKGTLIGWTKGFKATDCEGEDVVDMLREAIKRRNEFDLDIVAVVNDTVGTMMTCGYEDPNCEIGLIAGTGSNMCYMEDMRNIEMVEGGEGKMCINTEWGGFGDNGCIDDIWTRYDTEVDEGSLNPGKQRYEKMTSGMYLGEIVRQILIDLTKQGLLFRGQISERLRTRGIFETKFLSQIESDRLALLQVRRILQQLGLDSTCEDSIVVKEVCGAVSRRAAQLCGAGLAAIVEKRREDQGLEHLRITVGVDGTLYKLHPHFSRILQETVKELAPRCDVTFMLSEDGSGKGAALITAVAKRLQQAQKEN
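Test system: Recombinant HKDC1 (HK5) hexokinase enzyme, produced in-house | Input: HKDC1 at 5 µg/mL | Buffer or medium: Tris pH 8.0 buffer with MgCl2, Tween-20, BSA, BME | Schedule: 90 min reaction incubation at room temperature, dark | Technique: Resazurin-to-resorufin fluorescence via G6PDH and diaphorase coupling, 525/613 nm | Controls: DMSO wells with and without enzyme mix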
Autophagy HCS: autophagy modulators in MEF cells, primary screen, imaging, high-content, MEF GFP-LC3 | 190,000 tested, 0.98% active | calls only at 10 µM (by protocol) | MEF GFP-LC3 puncta imaging; test concentration mostly 10 µM;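 active = percentage of spot-positive cells more than 3 SD above its plate mean, without a fluorescence outlier flag or 80% toxicity; inconclusive = no clear call, values can overlap the other calls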
Hits are given with their value; n = inactive; u = inconclusive; x = no result given; + = active, no number.

SMILES	Tb hexokinase	HSV replic up	Dynein cargo inh	PERK inh	HKDC1 inhibitor	Autophagy HCS
O=C(Nc1ccccc1)c1cccc(Cn2cc(C(F)(F)F)ccc2=O)c1	n	n	n	n	n	x
O=C(CSc1nnc2c3ccccc3c3ccccc3c2n1)Nc1ccccc1F	n	x	n	n	n	n
Cc1ccc(OCC(=O)Nc2ccc(Cl)cc2)c(-n2nc3ccccc3n2)c1	n	n	n	n	n	+
COc1cccc(/C=N/NC(=S)Nc2cccnc2)c1	n	n	n	n	n	+
Cc1cc(NCCN2CCOCC2)n2nc(C)c(-c3ccc(Cl)cc3)c2n1	n	n	n	n	n	+
CC(C)N1C(=O)C(=O)N(CC(=O)N2c3ccccc3NC(=O)CC2C)C1=O (configuration not stated)	x	x	x	x	n	x
O=C(Nc1c(Cl)cc2c(c1Cl)Cc1cc([N+](=O)[O-])ccc1-2)C(Cl)Cl	x	x	x	x	n	x
NNC(=O)C1CC(O)CN1S(=O)(=O)c1ccc2ccccc2c1 (configuration not stated)	x	x	x	x	n	x
NC(=O)C1CCN(C2=C(NS(=O)(=O)c3ccccc3)C(=O)c3ccccc3C2=O)CC1	n	n	n	n	n	x
COc1ccc(S(=O)(=O)NCC(=O)N(Cc2ccco2)C(C(=O)NC(C)(C)C)C(C)C)cc1 (configuration not stated)	x	x	x	x	n	x
COc1cccc(-c2nc(CS(=O)(=O)CC(=O)NCCN3CCOCC3)c(C)o2)c1	x	x	x	x	n	x
Cc1ccccc1NS(=O)(=O)c1nnc(NC(=O)c2ccccc2C)s1	x	x	x	x	n	x
O=C(O)CN1C(=O)/C(=C2\C(=O)N(Cc3ccccc3Cl)c3ccccc32)SC1=S	x	x	x	x	51	x
COc1ccc(/C=C2\CCC/C(=C\C=N\N(C)C)C2=O)cc1	n	n	n	n	n	n
Cc1ccc(-n2c(C)nc3c(cnn3-c3ccc(C)c(C)c3)c2=O)cc1C	n	n	n	n	n	n
O=C(Nc1nc2ccccc2n1Cc1ccccc1)c1ccc(COc2ccccc2[N+](=O)[O-])o1	n	n	n	n	n	+
CCCCCCCC(=O)Nc1ccc(C(=O)N/N=C/c2cccc([N+](=O)[O-])c2)cc1	n	n	n	n	n	+
Cc1ccc(CNCC(O)(c2ccccc2)c2ccccc2)cc1	x	x	x	x	n	x
OC(COc1ccc(CNCCc2ccc(C(F)(F)F)cc2)cc1)CN1CCCCC1 (configuration not stated)	n	n	n	n	n	+
CCN=C1S/C(=C\c2ccc(N3CCOCC3)cc2C)C(=O)N1CC	n	n	n	n	n	n
O=C(CN1CCN(c2cnn(-c3ccccc3)c(=O)c2Cl)CC1)NC1CCS(=O)(=O)C1 (configuration not stated)	x	x	x	x	n	x
COc1cc2c(O)c3c(c(-c4ccc5c(c4)OCO5)c2cc1OC)C(=O)OC3	n	n	n	n	n	+
O=C(Cn1cnc([N+](=O)[O-])n1)N/N=C/c1ccccc1O	n	n	n	3.4	n	n
C=CCNc1nc(C(=O)OCC(=O)Nc2ccccc2C(F)(F)F)cs1	x	x	x	x	n	x
N#Cc1ccc(CSc2nnc(Cc3cccs3)n2Cc2ccco2)cc1	n	n	n	n	n	+
SMILES	Tb hexokinase	HSV replic up	Dynein cargo inh	PERK inh	HKDC1 inhibitor	Autophagy HCS
COc1ccc(/C(O)=C/c2nc3ccccc3n(-c3ccccc3)c2=O)cc1	n	n	n	n	n	+
Cc1ccc(C)c(N2N=C(C(=O)NCCN3C(=O)S/C(=C\c4cccnc4)C3=O)CCC2=O)c1	x	x	x	x	n	x
Cc1ccc(Cl)c(NC(=O)COC(=O)c2nn(C)c(=O)c3ccccc23)c1Cl	x	x	x	x	n	x
CCCn1c(=NC(=O)c2c(-c3c(F)cccc3Cl)noc2C)c(C(=O)OCC)cc2c(=O)n3ccccc3nc21	n	n	n	n	x	+
COC(=O)c1ccc(NC(=O)Nc2ccc(F)cc2F)cc1	n	n	n	n	n	+
COc1ccc(C(CNc2ccc(S(=O)(=O)N3CCCC3)cc2[N+](=O)[O-])N2CCCC2)cc1 (configuration not stated)	n	n	n	n	n	+
C=CCNc1oc(-c2cccc(Cl)c2)nc1C#N	x	x	x	x	n	x
CCN1CCN(CCCOc2ccc(-c3ccccc3)cc2)CC1	n	n	n	n	n	+
CN(C)/N=C/C=C1\CCC/C(=C\c2ccc(F)c(F)c2)C1=O	n	n	n	n	n	+
Cc1cc(N)ccc1-n1c(C)ccc1C	n	n	n	n	n	n
Cc1ccc(C(=O)NCC(=O)Nc2ccc(Cl)cc2)s1	x	x	x	x	n	x
c1ccc(COc2ccc(OCCCCN3CCCCC3)cc2)cc1	n	n	n	n	n	+
O=C(CCN1C(=O)C2CCCCC2C1=O)Nc1cc(F)ccc1F (configuration not stated)	x	x	x	x	n	x
Cc1cccc(NC2(C(=O)O)CCCC2)c1	x	x	x	x	n	x
CCOc1ccc(NC(=O)c2nsc(Cl)c2Cl)cc1	n	n	n	n	n	+
Clc1ccc(C[n+]2csc3ccccc32)cc1	n	n	n	n	n	+
CCOc1ccc(NC(=O)c2cn(CC(C)C)c(=O)c3c2c2ccccc2n3C)cc1	n	n	n	n	n	+
CN(C)c1ccc(/C=N/NC(=O)c2ccn(C)n2)cc1	n	n	n	3.0	n	x
Cc1noc(NS(=O)(=O)c2ccc(N3Cc4ccccc4C3=O)cc2)c1C	n	n	n	3.1	n	n
CC(=O)c1cccc(NC(=O)C(C)OC(=O)CCN=C2NS(=O)(=O)c3ccccc32)c1 (configuration not stated)	x	x	x	x	n	x
CN1CCN(CC(=O)n2c3c(c4ccccc42)CCCC3)CC1	n	n	n	n	n	+
CC(=O)Oc1ccc(C(=O)Nc2ccc(C3(C#N)CCCC3)cc2)cc1	x	x	x	x	n	x
CSc1nc2sc3c(c2c2nnnn12)CC(C)(C)OC3	n	x	n	n	x	n
CCCC(=O)NC(c1cccs1)c1cc([N+](=O)[O-])c2cccnc2c1O (configuration not stated)	n	n	n	n	n	n
CCCCN1C(=O)Cc2c1nc(N)c1c(N)nc(N(CCC)CCC)c(C#N)c21	n	x	n	n	n	+
SMILES	Tb hexokinase	HSV replic up	Dynein cargo inh	PERK inh	HKDC1 inhibitor	Autophagy HCS
O=C(CNC(=O)c1cc(-c2ccccc2)nn1-c1ccccc1)Nc1ccccc1Br	x	x	x	x	n	x
CC(C)(C)c1nc(SCC(=O)c2ccccc2)c2ccccc2n1	n	n	n	n	n	+
Cc1ccc(S(=O)(=O)N2CCOCC2)cc1NC(=O)COC(=O)c1cc(=O)c2ccccc2o1	n	x	n	n	n	+
CC(C)c1nc2sc3c(NCc4ccccc4)ncnc3c2c2c1COC(C)(C)C2	n	n	n	n	n	+
N=c1c2c(-c3ccccc3)c(-c3ccccc3)n(Cc3ccccc3)c2ncn1CCCn1ccnc1	n	n	n	n	n	+
CN1CCN(S(=O)(=O)c2ccc(Cc3ccc(S(=O)(=O)N4CCN(C)CC4)cc3)cc2)CC1	n	n	n	n	n	+
